In PMC2232892 (The Journal of General Physiology, 2000):
Read-outs that look alike come from different tables or passages of the source.

Tests used:
Shaker B, ShB Δ6-46 [1] = target: T1, Shaker B, ShB Δ6-46 (Drosophila melanogaster, UniProt P08510, DEL6-46); type: cell-based; details: for Kd: read-out: apparent Kd for external TEA block
Outline: (§1)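 Oocytes were defolliculated for 60–90 min with 2 mg/ml collagenase in Ca-free OR-2, injected with channel RNA, and held at 18°C in ND-96 with penicillin/streptomycin. Inside-out or outside-out macropatches were recorded 1–5 d later at 20–22°C, filtered at 5 kHz. External solution (mM): 5 KCl, 135 NMDG-Cl, 2 CaCl2, 2 MgCl2, 10 HEPES, pH 7.2. Internal solution: 110 KCl, 25 KOH, 10 EGTA, 10 HEPES, pH 7.2.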

T449Y Shaker channels [2] = target: T2, T449Y Shaker channels (Drosophila melanogaster, UniProt P08510, DEL6-46/T449Y); type: cell-based
Outline: as §1

Shaker B, ShB Δ6-46 [3] = target: T1, Shaker B, ShB Δ6-46; details: wild-type Shaker channels; ref Heginbotham and MacKinnon 1992; Newland et al. 1992; cited from earlier work
T449Y Shaker channels [4] = target: T2, T449Y Shaker channels; details: ref Heginbotham and MacKinnon 1992; cited from earlier work
RBK1 (rKv1.1) channels = details: ref Newland et al. 1992; cited from earlier work

interaction parameter Q (external TEA antagonism of internal TEA block) (Shaker B, ShB Δ6-46 [1]; K+ solutions, 0-100 mM external TEA, Ko = 17 mM, 0 mV) | interaction parameter Q (external vs internal TEA) (Shaker B, ShB Δ6-46 [1]; Rb+ solutions) | Kd (Shaker B, ShB Δ6-46 [1]; 20 mM internal K+ and 50 mM internal Na+) | Kd (Shaker B, ShB Δ6-46 [1]; 50 mM internal K+ (data not shown)) | Kd (Shaker B, ShB Δ6-46 [1]; 115 mM internal Na+ (20 mM K+)) | interaction parameter Q (external vs internal TEA) (T449Y Shaker channels [2]; K+ solutions) | current blocked by 2 mM internal TEA (T449Y Shaker channels [2]; absence of external TEA) | current blocked by 2 mM internal TEA (T449Y Shaker channels [2]; presence of 1 mM external TEA) | apparent zδ (voltage dependence of block, Woodhull equation) (Shaker B, ShB Δ6-46 [1]; 0.25 mM external gallamine, wild-type channels) | interaction parameter Q (external gallamine antagonism of internal TEA block) (Shaker B, ShB Δ6-46 [1]; K+ solutions, several external gallamine concentrations) | block by 0.25 mM external gallamine compared with wild-type channels (T449Y Shaker channels [2]; same concentration as on wild-type, reduced voltage sensitivity) | SMILES | δ (electrical distance of external block) (Shaker B, ShB Δ6-46 [3]) | electrical distance of external block (T449Y Shaker channels [4]) | interaction parameter Q (external vs internal TEA) (RBK1 (rKv1.1) channels)
4.6 | 1 | 7.5 ± 0.85 mM | 17.6 ± 2.7 mM | 7.6 ± 1.2 mM | 5.2 | 77 ± 0.4% | 64 ± 7% |  |  |  | CC[N+](CC)(CC)CC [TEA, tetraethylammonium] | ~0.15 | 0.04 | 5.3
 |  |  |  |  |  |  |  | 0.28 | 2 | considerably more effective | CC[N+](CC)(CC)CCOc1cccc(OCC[N+](CC)(CC)CC)c1OCC[N+](CC)(CC)CC [gallamine, Gallamine triethiode] |  |  | 
